According to ChEMBL document CHEMBL1649387, “Synthesis and evaluation of quinonoid compounds against tumor cell lines” (Eur J Med Chem, 2011):
Calls of active or inactive are those of the source. The calls are words filed in the database; no cut-off is given here.

Assays:
MDA-MB-435 [1] = experiment: DNA damage index, DNA damage in human MDA-MB-435 cells to DNA damage in human HL60 cells with FPG/ENDO3 DNA repair enzymes; assay type: functional
Summary of the method: (§1)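 Cells treated 12 h, then alkaline comet slides washed in enzyme buffer (40 mM HEPES, 100 mM KCl, 0.5 mM Na2EDTA, 0.2 mg/mL BSA, pH 8.0). Slides then incubated with FPG (30 min, 37 °C) or ENDOIII (45 min, 37 °C). Enzyme-sensitive sites = total breaks minus buffer-only breaks. 100 cells scored per group. NAC pretreatment 5 mM. Mean ± S.E.M. of three experiments.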

MDA-MB-435 [2] = experiment: Induction of lipid peroxidation in human MDA-MB-435 cells assessed as increase in TBARS formation at 5 uM after 24 hrs in presence of […]; assay type: functional, cell-based
Summary of the method: (§2)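 Cells treated 24 h, with or without 24 h pretreatment with 5 mM NAC. Cells lysed with Tris-HCl (15 mM, 1 h) and heated with TCA/HCl/thiobarbituric acid for 15 min at 100 °C, then centrifuged. TBARS read at 532 nm against hydrolyzed 1,1,3,3-tetramethoxypropane standard and normalized to protein.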

PBMC = experiment: Cytotoxicity against human PBMC cells after 72 hrs by Alamar Blue assay; assay type: cell-based
SF-295 [3] = experiment: Induction of lipid peroxidation in human SF295 cells assessed as increase in TBARS formation at 5 uM after 24 hrs in presence of […]; assay type: functional, cell-based; summary of the method: as §2
SF-295 [4] = experiment: Induction of lipid peroxidation in human SF295 cells assessed as increase in TBARS formation at 5 uM after 24 hrs; assay type: functional, cell-based; summary of the method: as §2
MDA-MB-435 [5] = experiment: Induction of lipid peroxidation in human MDA-MB-435 cells assessed as increase in TBARS formation at 5 uM after 24 hrs; assay type: functional, cell-based; summary of the method: as §2
HL-60 [6] = experiment: DNA damage index, DNA damage in human HL60 cells to DNA damage in human HL60 cells with FPG/ENDO3 DNA repair enzymes; assay type: functional; summary of the method: as §1
HL-60 [7] = experiment: DNA damage index, DNA damage in human HL60 cells to DNA damage in human HL60 cells with FPG/ENDO3 DNA repair enzymes in presence of […]; assay type: functional; summary of the method: as §1
HL-60 [8] = experiment: Induction of lipid peroxidation in human HL60 cells assessed as increase in TBARS formation at 5 uM after 24 hrs; assay type: functional, cell-based; summary of the method: as §2
HCT-8 [9] = experiment: DNA damage index, DNA damage in human HCT8 cells to DNA damage in human HL60 cells with FPG/ENDO3 DNA repair enzymes; assay type: functional; summary of the method: as §1
SF-295 [10] = experiment: DNA damage index, DNA damage in human SF295 cells to DNA damage in human HL60 cells with FPG/ENDO3 DNA repair enzymes in presence of […]; assay type: functional; summary of the method: as §1
SF-295 [11] = experiment: DNA damage index, DNA damage in human SF295 cells to DNA damage in human HL60 cells with FPG/ENDO3 DNA repair enzymes; assay type: functional; summary of the method: as §1
HCT-8 [12] = experiment: DNA damage index, DNA damage in human HCT8 cells to DNA damage in human HL60 cells with FPG/ENDO3 DNA repair enzymes in presence of […]; assay type: functional; summary of the method: as §1
MDA-MB-435 [13] = experiment: DNA damage index, DNA damage in human MDA-MB-435 cells to DNA damage in human HL60 cells with FPG/ENDO3 DNA repair enzymes in presence of […]; assay type: functional; summary of the method: as §1
HL-60 [14] = experiment: Induction of lipid peroxidation in human HL60 cells assessed as increase in TBARS formation at 5 uM after 24 hrs in presence of […]; assay type: functional, cell-based; summary of the method: as §2
HCT-8 [15] = experiment: Induction of lipid peroxidation in human HCT8 cells assessed as increase in TBARS formation at 5 uM after 24 hrs; assay type: functional, cell-based; summary of the method: as §2
HCT-8 [16] = experiment: Induction of lipid peroxidation in human HCT8 cells assessed as increase in TBARS formation at 5 uM after 24 hrs in presence of […]; assay type: functional, cell-based; summary of the method: as §2
HL-60 [17] = experiment: Genotoxicity in human HL60 cells assessed as DNA strand breaks at 5 uM after 24 hrs by comet assay; assay type: functional, cell-based
Summary of the method: (§3)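 Cells treated 24 h, with or without 24 h pretreatment with 5 mM NAC. Cells embedded in 0.75% low-melt agarose and lysed (pH 10.0, 4 °C, ≥1 h). DNA unwound 20 min in 300 mM NaOH/1 mM EDTA (pH >13), then electrophoresed 20 min at 0.86 V/cm and stained with ethidium bromide. 100 cells scored visually into classes 0–4 to give damage index.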

MDA-MB-435 [18] = experiment: Induction of apoptosis in human MDA-MB-435 cells assessed as cell viability at 5 uM after 24 hrs by trypan blue exclusion assay; assay type: functional, cell-based
Summary of the method: (§4)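 Cells incubated 24 h, with or without 24 h pretreatment with 5 mM NAC. Viability determined by trypan blue dye exclusion.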

MDA-MB-435 [19] = experiment: Induction of apoptosis in human MDA-MB-435 cells assessed as cell viability at 5 uM after 24 hrs by trypan blue exclusion assay in presence of […]; assay type: functional, cell-based; summary of the method: as §4
HCT-8 [20] = experiment: Cytotoxicity against human HCT8 cells after 72 hrs by MTT assay; assay type: functional, cell-based; conditions: HCT-8, 72 h
HL-60 [21] = experiment: Genotoxicity in human HL60 cells assessed as DNA strand breaks at 5 uM after 24 hrs by comet assay in presence of […]; assay type: functional, cell-based; summary of the method: as §3
HCT-8 [22] = experiment: Genotoxicity in human HCT8 cells assessed as DNA strand breaks at 5 uM after 24 hrs by comet assay; assay type: functional, cell-based; summary of the method: as §3
SF-295 [23] = experiment: Induction of apoptosis in human SF295 cells assessed as cell viability at 5 uM after 24 hrs by trypan blue exclusion assay; assay type: functional, cell-based; summary of the method: as §4
HL-60 [24] = experiment: Induction of apoptosis in human HL60 cells assessed as cell viability at 5 uM after 24 hrs by trypan blue exclusion assay; assay type: functional, cell-based; summary of the method: as §4
MDA-MB-435 [25] = experiment: Genotoxicity in human MDA-MB-435 cells assessed as DNA strand breaks at 5 uM after 24 hrs by comet assay; assay type: functional, cell-based; summary of the method: as §3
SF-295 [26] = experiment: Induction of apoptosis in human SF295 cells assessed as cell viability at 5 uM after 24 hrs by trypan blue exclusion assay in presence of […]; assay type: functional, cell-based; summary of the method: as §4
HL-60 [27] = experiment: Cytotoxicity against human HL60 cells after 72 hrs by MTT assay; assay type: functional, cell-based; conditions: HL-60, 72 h
SF-295 [28] = experiment: Genotoxicity in human SF295 cells assessed as DNA strand breaks at 5 uM after 24 hrs by comet assay in presence of […]; assay type: functional, cell-based; summary of the method: as §3
SF-295 [29] = experiment: Cytotoxicity against human SF295 cells after 72 hrs by MTT assay; assay type: functional, cell-based; conditions: SF-295, 72 h
HL-60 [30] = experiment: Induction of apoptosis in human HL60 cells assessed as cell viability at 5 uM after 24 hrs by trypan blue exclusion assay in presence of […]; assay type: functional, cell-based; summary of the method: as §4
HCT-8 [31] = experiment: Induction of apoptosis in human HCT8 cells assessed as cell viability at 5 uM after 24 hrs by trypan blue exclusion assay; assay type: functional, cell-based; summary of the method: as §4
HCT-8 [32] = experiment: Induction of apoptosis in human HCT8 cells assessed as cell viability at 5 uM after 24 hrs by trypan blue exclusion assay in presence of […]; assay type: functional, cell-based; summary of the method: as §4
MDA-MB-435 [33] = experiment: Cytotoxicity against human MDA-MB-435 cells after 72 hrs by MTT assay; assay type: functional, cell-based; conditions: MDA-MB-435, 72 h
HCT-8 [34] = experiment: Genotoxicity in human HCT8 cells assessed as DNA strand breaks at 5 uM after 24 hrs by comet assay in presence of […]; assay type: functional, cell-based; summary of the method: as §3
MDA-MB-435 [35] = experiment: Genotoxicity in human MDA-MB-435 cells assessed as DNA strand breaks at 5 uM after 24 hrs by comet assay in presence of […]; assay type: functional, cell-based; summary of the method: as §3
SF-295 [36] = experiment: Genotoxicity in human SF295 cells assessed as DNA strand breaks at 5 uM after 24 hrs by comet assay; assay type: functional, cell-based; summary of the method: as §3

Structure (SMILES)	Ratio (MDA-MB-435 [1])	Activity (MDA-MB-435 [2])	IC50 (PBMC)	Activity (SF-295 [3])	Activity (SF-295 [4])	Activity (MDA-MB-435 [5])	Ratio (HL-60 [6])	Ratio (HL-60 [7])	Activity (HL-60 [8])	Ratio (HCT-8 [9])	Ratio (SF-295 [10])	Ratio (SF-295 [11])	Ratio (HCT-8 [12])	Ratio (MDA-MB-435 [13])	Activity (HL-60 [14])	Activity (HCT-8 [15])	Activity (HCT-8 [16])	Activity (HL-60 [17])	Activity (MDA-MB-435 [18])	Activity (MDA-MB-435 [19])	further results
CC1(C)CCC2=C(O1)c1ccccc1C(=O)C2=O [LAPACHONE]	83.17	inactive	> 20600 nM	inactive	Active	Active	61.36	8.33	Active	72.41	8.72	58.75	11.41	5.16	inactive	Active	inactive				
CC1(C)OC2=C(C(=O)C(=O)c3ccccc32)[C@H](n2cc(-c3ccc(F)cc3)nn2)[C@H]1Br		inactive	3370 nM	inactive	Active	Active			Active						inactive	Active	inactive	Active	Active	inactive	IC50 (HCT-8 [20]): 2260 nM; Activity (HL-60 [21]): inactive; Activity (HCT-8 [22]): Active; Activity (SF-295 [23]): Active; Activity (HL-60 [24]): Active; Activity (MDA-MB-435 [25]): Active; Activity (SF-295 [26]): inactive; IC50 (HL-60 [27]): 1200 nM; Activity (SF-295 [28]): inactive; IC50 (SF-295 [29]): 1760 nM; Activity (HL-60 [30]): inactive; Activity (HCT-8 [31]): Active; Activity (HCT-8 [32]): inactive; IC50 (MDA-MB-435 [33]): 1200 nM; Activity (HCT-8 [34]): inactive; Activity (MDA-MB-435 [35]): inactive; Activity (SF-295 [36]): Active
CC1(C)OC2=C(C(=O)C(=O)c3ccccc32)[C@H](n2cc(-c3ccccc3)nn2)[C@H]1Br		inactive		inactive	Active	Active			Active						inactive	Active	inactive	Active	Active	inactive	IC50 (HCT-8 [20]): 1370 nM; Activity (HL-60 [21]): inactive; Activity (HCT-8 [22]): Active; Activity (SF-295 [23]): Active; Activity (HL-60 [24]): Active; Activity (MDA-MB-435 [25]): Active; Activity (SF-295 [26]): inactive; IC50 (HL-60 [27]): 1010 nM; Activity (SF-295 [28]): inactive; IC50 (SF-295 [29]): 1550 nM; Activity (HL-60 [30]): inactive; Activity (HCT-8 [31]): Active; Activity (HCT-8 [32]): inactive; IC50 (MDA-MB-435 [33]): 1220 nM; Activity (HCT-8 [34]): inactive; Activity (MDA-MB-435 [35]): inactive; Activity (SF-295 [36]): Active
CC1(C)CC2=C(O1)c1ccccc1C(=O)C2=O [NOR-BETA-LAPACHONE]	78.52	inactive	> 21900 nM	inactive	Active	Active	67.19	12.36	Active	63.25	9.18	63.81	10.48	7.49	inactive	Active	inactive				
